According to ChEMBL document CHEMBL1125819, “Novel benzamides as selective and potent gastrokinetic agents. 2. Synthesis and structure-activity relationships of 4-amino-5-chloro-2-ethoxy-N-[[4-(4-fluorobenzyl)-2- morpholinyl]methyl] benzamide citrate (AS-4370) and related compounds” (J Med Chem, 1991):

Key:
[1] = biological target: Serotonin 1 (5-HT1) receptor (Rattus norvegicus, UniProt P28564+P30940+P19327+P28565); assay: Inhibitory activity against 5-hydroxytryptamine 1 receptor by 3H ligand binding experiments.; format: protein assay
How it was run: (§1)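 Competition binding on rat brain synaptic membranes at 10 mg wet tissue per assay, with compounds at 0.01–1000 μM. Radioligand and tissue: S1, [3H]serotonin, frontal cortex; S2, [3H]spiperone, frontal cortex; α1, [3H]WB-4101, whole brain; α2, [3H]clonidine, whole brain. Assays ended by rapid filtration and scintillation counting. IC50 was derived by probit analysis.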

[2] = biological target: T1, Adrenergic receptor alpha-1 (Rattus norvegicus, UniProt P15823+P23944+P43140); assay: Inhibitory activity against Alpha-1 adrenergic receptor by 3H ligand binding experiments.; format: protein assay; how it was run: as §1
T1 sequence (P15823 whole entry): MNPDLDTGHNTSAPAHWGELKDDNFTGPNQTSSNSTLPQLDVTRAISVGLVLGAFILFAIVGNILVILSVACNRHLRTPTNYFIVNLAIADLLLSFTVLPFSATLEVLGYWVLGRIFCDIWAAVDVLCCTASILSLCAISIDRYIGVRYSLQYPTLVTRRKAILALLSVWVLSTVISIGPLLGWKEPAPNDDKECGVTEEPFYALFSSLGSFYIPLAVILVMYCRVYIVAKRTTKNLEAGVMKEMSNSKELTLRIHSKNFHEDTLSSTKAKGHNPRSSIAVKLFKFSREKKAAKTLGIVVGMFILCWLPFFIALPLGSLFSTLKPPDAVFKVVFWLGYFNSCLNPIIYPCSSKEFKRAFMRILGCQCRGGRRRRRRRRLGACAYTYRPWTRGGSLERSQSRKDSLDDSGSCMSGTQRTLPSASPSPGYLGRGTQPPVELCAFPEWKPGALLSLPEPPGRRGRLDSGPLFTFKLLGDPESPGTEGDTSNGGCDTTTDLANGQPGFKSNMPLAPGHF
T1 sequence (P23944 whole entry): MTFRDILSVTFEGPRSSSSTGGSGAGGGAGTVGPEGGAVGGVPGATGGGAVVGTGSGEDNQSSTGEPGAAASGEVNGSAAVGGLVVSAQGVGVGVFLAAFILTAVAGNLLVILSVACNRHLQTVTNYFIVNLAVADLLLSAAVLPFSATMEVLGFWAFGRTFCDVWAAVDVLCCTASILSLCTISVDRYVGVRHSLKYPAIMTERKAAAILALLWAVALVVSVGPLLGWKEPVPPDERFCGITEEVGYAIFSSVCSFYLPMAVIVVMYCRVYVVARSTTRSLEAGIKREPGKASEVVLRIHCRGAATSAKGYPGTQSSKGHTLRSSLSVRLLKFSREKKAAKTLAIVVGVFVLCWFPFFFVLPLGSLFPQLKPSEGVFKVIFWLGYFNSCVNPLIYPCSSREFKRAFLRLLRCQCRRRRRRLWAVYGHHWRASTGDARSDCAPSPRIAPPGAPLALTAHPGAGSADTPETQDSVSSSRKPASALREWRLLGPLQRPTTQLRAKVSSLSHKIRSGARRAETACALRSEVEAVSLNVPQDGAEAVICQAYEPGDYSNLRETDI
T1 sequence (P43140 whole entry): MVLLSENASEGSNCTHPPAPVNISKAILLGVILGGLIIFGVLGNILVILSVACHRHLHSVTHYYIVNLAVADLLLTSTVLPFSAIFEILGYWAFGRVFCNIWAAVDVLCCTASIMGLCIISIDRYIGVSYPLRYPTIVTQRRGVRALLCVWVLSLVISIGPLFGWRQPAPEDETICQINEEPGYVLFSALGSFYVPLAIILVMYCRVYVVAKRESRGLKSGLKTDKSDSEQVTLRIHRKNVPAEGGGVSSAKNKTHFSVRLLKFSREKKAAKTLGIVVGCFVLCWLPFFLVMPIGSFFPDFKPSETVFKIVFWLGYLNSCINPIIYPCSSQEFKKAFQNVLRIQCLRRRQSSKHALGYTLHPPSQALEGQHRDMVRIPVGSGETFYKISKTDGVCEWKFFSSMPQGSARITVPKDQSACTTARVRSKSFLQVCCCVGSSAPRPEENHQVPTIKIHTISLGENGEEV

[3] = biological target: T2, Adrenergic receptor alpha-2 (Rattus norvegicus, UniProt P22086+P19328+P22909); assay: Inhibitory activity against alpha-2 adrenergic receptor by 3H ligand binding experiments.; format: protein assay
T2 sequence (P22086 whole entry): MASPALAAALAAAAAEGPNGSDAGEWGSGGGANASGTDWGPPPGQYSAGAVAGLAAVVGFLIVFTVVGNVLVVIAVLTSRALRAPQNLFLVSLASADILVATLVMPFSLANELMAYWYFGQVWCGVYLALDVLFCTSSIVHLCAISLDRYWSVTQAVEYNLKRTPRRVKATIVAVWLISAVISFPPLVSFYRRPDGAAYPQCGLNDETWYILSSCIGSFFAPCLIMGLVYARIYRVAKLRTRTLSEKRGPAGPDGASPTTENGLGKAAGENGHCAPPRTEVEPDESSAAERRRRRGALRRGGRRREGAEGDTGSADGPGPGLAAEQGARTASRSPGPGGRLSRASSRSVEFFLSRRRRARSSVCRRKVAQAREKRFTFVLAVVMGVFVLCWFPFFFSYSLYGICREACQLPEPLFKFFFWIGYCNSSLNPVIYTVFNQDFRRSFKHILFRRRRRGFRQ
T2 sequence (P19328 whole entry): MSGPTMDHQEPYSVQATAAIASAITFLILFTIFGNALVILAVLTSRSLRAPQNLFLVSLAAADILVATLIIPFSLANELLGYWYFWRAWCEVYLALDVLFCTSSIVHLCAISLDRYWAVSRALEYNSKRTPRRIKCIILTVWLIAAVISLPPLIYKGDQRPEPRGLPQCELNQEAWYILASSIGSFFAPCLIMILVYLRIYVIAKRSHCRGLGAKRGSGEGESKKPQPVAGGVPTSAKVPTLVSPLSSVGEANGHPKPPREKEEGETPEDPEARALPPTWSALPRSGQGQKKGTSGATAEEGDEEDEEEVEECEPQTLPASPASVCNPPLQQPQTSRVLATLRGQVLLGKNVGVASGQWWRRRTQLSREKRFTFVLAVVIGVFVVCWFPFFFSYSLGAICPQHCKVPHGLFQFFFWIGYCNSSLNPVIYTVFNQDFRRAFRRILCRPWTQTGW
T2 sequence (P22909 whole entry): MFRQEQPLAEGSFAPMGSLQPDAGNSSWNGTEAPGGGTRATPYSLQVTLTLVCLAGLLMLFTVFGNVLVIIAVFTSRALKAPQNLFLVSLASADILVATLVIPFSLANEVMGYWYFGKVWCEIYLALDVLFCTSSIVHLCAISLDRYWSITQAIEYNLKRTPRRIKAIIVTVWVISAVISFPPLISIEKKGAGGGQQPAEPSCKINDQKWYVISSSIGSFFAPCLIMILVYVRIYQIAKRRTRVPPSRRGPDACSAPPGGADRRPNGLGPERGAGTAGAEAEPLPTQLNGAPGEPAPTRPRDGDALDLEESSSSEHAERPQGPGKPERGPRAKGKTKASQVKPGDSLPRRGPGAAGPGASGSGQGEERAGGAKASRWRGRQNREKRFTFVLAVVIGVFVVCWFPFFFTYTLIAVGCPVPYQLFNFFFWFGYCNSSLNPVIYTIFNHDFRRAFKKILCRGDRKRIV

Canis familiaris [4] = assay: Compound was tested for anti-apomorphine effect in 3 dogs and the vomiting frequency expressed at a dose of 0.2 mg/kg perorally.; format: functional, Canis lupus familiaris; settings: route oral
How it was run: (§2)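 Dogs received oral test article, then were challenged with apomorphine, and vomiting frequency was counted; saline controls were run. ED50 with 95% confidence limits was derived by probit analysis. Significance versus control was tested by Student's t test.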

Canis familiaris [5] = assay: Compound was tested for anti-apomorphine effect in 3 dogs and the vomiting frequency expressed at a dose of 0.5 mg/kg perorally.; format: functional, Canis lupus familiaris; settings: route oral; how it was run: as §2
Canis familiaris [6] = assay: Compound was tested for anti-apomorphine effect in 3 dogs and the vomiting frequency expressed at a dose of 1.0 mg/kg perorally.; format: functional, Canis lupus familiaris; settings: route oral; how it was run: as §2
Canis familiaris [7] = assay: Compound was tested for anti-apomorphine effect in 3 dogs and the vomiting frequency expressed at a dose of 2.0 mg/kg perorally.; format: functional, Canis lupus familiaris; settings: route oral; how it was run: as §2
Canis familiaris [8] = organism: Canis familiaris; assay: Effective dose required to inhibit 50% of apomorphine effect(95% confidence limits); format: functional; settings: Canis lupus familiaris
How it was run: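 Dogs were given the test drug orally, with saline controls, and then challenged with apomorphine. Vomiting frequency was counted in groups of 2–8 dogs per dose. ED50 and its 95% confidence limits were obtained by probit analysis. Significance against controls used Student's t test.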

Rattus norvegicus = assay: Gastric emptying of phenol red semisolid meal in rats at dose of 2.0 mg/kg, administered perorally.; format: functional; settings: route oral
Canis familiaris [9] = assay: Compound was tested for anti-apomorphine effect in 2 dogs and the vomiting frequency expressed at a dose of 1.0 mg/kg perorally.; format: functional, Canis lupus familiaris; settings: route oral; how it was run: as §2
Canis familiaris [10] = organism: Canis familiaris; assay: Effective dose required to inhibit 50% of apomorphine effect; format: functional; settings: Canis lupus familiaris; how it was run: as §2
[11] = biological target: Serotonin 2 (5-HT2) receptor (Rattus norvegicus, UniProt P30994+P08909+P14842); assay: Inhibitory activity against 5-hydroxytryptamine 2 receptor by 3H ligand binding experiments.; format: protein assay
Canis familiaris [12] = assay: Compound was tested for anti-apomorphine effect in 8 dogs and the vomiting frequency expressed at a dose of 1.0 mg/kg perorally.; format: functional, Canis lupus familiaris; settings: route oral; how it was run: as §2
Canis familiaris [13] = assay: Compound was tested for anti-apomorphine effect in 8 dogs and the vomiting frequency expressed at a dose of 10.0 mg/kg perorally.; format: functional, Canis lupus familiaris; settings: route oral; how it was run: as §2
D(2) dopamine receptor = D(2) dopamine receptor (Rattus norvegicus, UniProt P61169); assay: Inhibitory activity against dopamine receptor D2 by 3H ligand binding experiments.
Chain of D(2) dopamine receptor (P61169 whole entry): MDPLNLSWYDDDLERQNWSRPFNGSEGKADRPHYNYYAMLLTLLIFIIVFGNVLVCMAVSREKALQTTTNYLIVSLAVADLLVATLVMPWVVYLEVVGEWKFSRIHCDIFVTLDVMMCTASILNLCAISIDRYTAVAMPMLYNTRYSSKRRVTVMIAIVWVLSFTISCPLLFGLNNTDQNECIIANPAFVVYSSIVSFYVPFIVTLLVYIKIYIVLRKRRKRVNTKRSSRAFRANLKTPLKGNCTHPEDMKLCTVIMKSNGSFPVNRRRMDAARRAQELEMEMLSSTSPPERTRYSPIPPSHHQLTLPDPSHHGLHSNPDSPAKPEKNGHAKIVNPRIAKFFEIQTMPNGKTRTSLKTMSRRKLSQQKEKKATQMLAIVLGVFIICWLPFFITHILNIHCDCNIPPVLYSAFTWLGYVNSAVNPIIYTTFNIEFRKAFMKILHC
How it was run: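 Competition binding used rat striatal synaptic membranes (10 mg wet tissue per assay) with [3H]spiperone. Test compounds spanned 0.01–1000 μM. Assays were started by adding tissue and stopped by rapid glass-fibre filtration with ice-cold buffer washes. Filters were solubilised and radioactivity counted.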

IC50 [1] [µM] | IC50 [2] [µM] | SMILES | IC50 [3] [µM] | Vomiting frequency (Canis familiaris [4]) | Vomiting frequency (Canis familiaris [5]) | Vomiting frequency (Canis familiaris [6]) | Vomiting frequency (Canis familiaris [7]) | ED50 (Canis familiaris [8]) [mg/kg] | GE (Rattus norvegicus) [%] | Vomiting frequency (Canis familiaris [9]) | ED50 (Canis familiaris [10]) [mg/kg] | IC50 [11] [µM] | Vomiting frequency (Canis familiaris [12]) | Vomiting frequency (Canis familiaris [13]) | IC50 (D(2) dopamine receptor) [µM]
7.8 | 32.8 | CCN(CC)CCNC(=O)c1cc(Cl)c(N)cc1OC [METOCLOPRAMIDE] | 7.7 | 7.7 | 4 | 1.3 | 0.3 | 0.45 | 21 |  |  |  |  |  | 
4.47 | 0.11 | COc1cc(N)c(Cl)cc1C(=O)NC1CCN(CCCOc2ccc(F)cc2)CC1OC (configuration not stated) [CISAPRIDE] |  |  |  |  |  |  | 47 | 6 | > 1 |  |  |  | 

SMILES | IC50 [1] [µM] | IC50 [2] [µM] | IC50 [3] [µM] | Vomiting frequency (Canis familiaris [4]) | Vomiting frequency (Canis familiaris [5]) | Vomiting frequency (Canis familiaris [6]) | Vomiting frequency (Canis familiaris [7]) | ED50 (Canis familiaris [8]) [mg/kg] | GE (Rattus norvegicus) [%] | Vomiting frequency (Canis familiaris [9]) | ED50 (Canis familiaris [10]) [mg/kg] | IC50 [11] [µM] | Vomiting frequency (Canis familiaris [12]) | Vomiting frequency (Canis familiaris [13]) | IC50 (D(2) dopamine receptor) [µM]
CCOc1cc(N)c(Cl)cc1C(=O)NCC1CN(Cc2ccc(F)cc2)CCO1.O=C(O)CC(O)(CC(=O)O)C(=O)O (configuration not stated) [MOSAPRIDE CITRATE] | > 100 | > 100 | > 10 |  |  |  |  |  |  |  | > 10 | > 100 | 6.4 | 6.3 | > 100
